Experiments:
Trypanosoma cruzi [1] = assay: Antitrypanosomal activity against Trypanosoma cruzi Tulahuen 2 epimastigotes assessed as inhibition of parasite growth at 25 uM relative to control; format: functional; conditions: read-out: GI
Procedure, shortened: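 Epimastigotes of T. cruzi Tulahuen 2 strain exposed to compound at 25 µM. Growth inhibition is given as percentage relative to untreated parasites. Values are means of three separate experiments, SD under 10%.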

[2] = Octanol-water partition coefficient of the compound; format: physicochemical
Trypanosoma cruzi [3] = assay: Antitrypanosomal activity against Trypanosoma cruzi Tulahuen 2 epimastigotes; format: functional, organism-based

| SMILES | inhibition of growth at 25 µM (Trypanosoma cruzi [1]) [%] | logP [2] | IC50 (Trypanosoma cruzi [3]) [µM] |
| --- | --- | --- | --- |
| N#Cc1c(-c2cccs2)[n+]([O-])c2ccc(F)cc2[n+]1[O-] | 100 | 1.75 | 13 |
| N#Cc1c(-c2cccs2)[n+]([O-])c2ccc(Cl)cc2[n+]1[O-] | 100 | 1.89 | 7.1 |
| Cc1ccc2c(c1)[n+]([O-])c(C#N)c(-c1cccs1)[n+]2[O-] | 74.3 | 1.62 | 14.8 |
| N#Cc1c(-c2cccs2)[n+]([O-])c2ccc(C(F)(F)F)cc2[n+]1[O-] | 100 | 2.27 | 7.8 |
| COc1ccc2c(c1)[n+]([O-])c(C#N)c(-c1cccs1)[n+]2[O-] | 109 | 1.11 | 14.3 |
| N#Cc1c(-c2ccccc2)[n+]([O-])c2cc(F)c(F)cc2[n+]1[O-] | 81.1 | 2.62 | 15.3 |
| N#Cc1c(-c2ccc(F)cc2)[n+]([O-])c2cc(F)c(F)cc2[n+]1[O-] | 29.4 | 2.74 | 36.6 |
| N#Cc1c(-c2ccc(Cl)cc2)[n+]([O-])c2cc(F)c(F)cc2[n+]1[O-] | 80.9 | 2.87 | 11.3 |
| Cc1ccc(-c2c(C#N)[n+]([O-])c3cc(F)c(F)cc3[n+]2[O-])cc1 | 86.2 | 2.87 | 14.6 |
| COc1ccc(-c2c(C#N)[n+]([O-])c3cc(F)c(F)cc3[n+]2[O-])cc1 | 91.6 | 2.09 | 12.1 |
| N#Cc1c(-c2ccco2)[n+]([O-])c2ccccc2[n+]1[O-] | 46.3 | 0.582 | 25 |
| N#Cc1c(-c2ccco2)[n+]([O-])c2ccc(F)cc2[n+]1[O-] | 83.4 | 0.983 | 14.9 |
| N#Cc1c(-c2ccco2)[n+]([O-])c2ccc(Cl)cc2[n+]1[O-] | 64.5 | 1.11 | 18.9 |
| Cc1ccc2c(c1)[n+]([O-])c(C#N)c(-c1ccco1)[n+]2[O-] | 68.5 | 0.845 | 18.1 |
| N#Cc1c(-c2ccco2)[n+]([O-])c2ccc(C(F)(F)F)cc2[n+]1[O-] | 100 | 1.5 | 12.5 |
| COc1ccc2c(c1)[n+]([O-])c(C#N)c(-c1ccco1)[n+]2[O-] | 33.4 | 0.354 | > 25 |
| N#Cc1c(-c2cccs2)[n+]([O-])c2ccccc2[n+]1[O-] | 100 | 1.35 | 12.7 |
| COc1ccc(-c2c(C#N)[n+]([O-])c3cc(C)ccc3[n+]2[O-])cc1 | 94.6 | 1.82 | 18.9 |
| Cc1cc2c(cc1C)[n+]([O-])c(-c1ccccc1)c(C#N)[n+]2[O-] | 97.4 | 2.33 | 22.1 |
| N#Cc1c(-c2ccccc2)[n+]([O-])c2cc(Cl)c(Cl)cc2[n+]1[O-] | 90 | 2.87 | 15.3 |
| Cc1ccc(-c2c(C#N)[n+]([O-])c3cc(Cl)c(Cl)cc3[n+]2[O-])cc1 | 95.6 | 3.1 | 14.6 |

| SMILES | inhibition of growth at 25 µM (Trypanosoma cruzi [1]) [%] | logP [2] | IC50 (Trypanosoma cruzi [3]) [µM] |
| --- | --- | --- | --- |
| Cc1cc2c(cc1C)[n+]([O-])c(-c1ccc(F)cc1)c(C#N)[n+]2[O-] | 92.5 | 2.72 | 16.4 |
| N#Cc1c(-c2ccc(OC(F)(F)F)cc2)[n+]([O-])c2ccc(C(F)(F)F)cc2[n+]1[O-] | 100 | 2.79 | 9.2 |
| N#Cc1c(-c2ccccc2)[n+]([O-])c2ccccc2[n+]1[O-] | 36.9 | 1.84 | 66.6 |
| Cc1ccc2c(c1)[n+]([O-])c(C#N)c(-c1ccccc1)[n+]2[O-] | 88.1 | 2.09 | 23.7 |
| COc1ccc2c(c1)[n+]([O-])c(C#N)c(-c1ccccc1)[n+]2[O-] | 111 | 1.58 | 19.3 |
| N#Cc1c(-c2ccc(Cl)cc2)[n+]([O-])c2cc(Cl)c(Cl)cc2[n+]1[O-] | 89.8 | 3.1 | 13.8 |
| Cc1ccc(-c2c(C#N)[n+]([O-])c3cc(C)c(C)cc3[n+]2[O-])cc1 | 98.2 | 2.57 | 21.2 |
| N#Cc1c(-c2ccc(F)cc2)[n+]([O-])c2ccc(Cl)cc2[n+]1[O-] | 92.7 | 2.74 | 13.2 |
| Cc1ccc2c(c1)[n+]([O-])c(C#N)c(-c1ccc(F)cc1)[n+]2[O-] | 83.8 | 2.48 | 17.4 |
| Cc1ccc2c(c1)[n+]([O-])c(C#N)c(-c1ccc(Cl)cc1)[n+]2[O-] | 88.4 | 2.6 | 17.4 |
| Cc1ccc(-c2c(C#N)[n+]([O-])c3ccccc3[n+]2[O-])cc1 | 104 | 2.09 | 23.7 |
| Cc1ccc(-c2c(C#N)[n+]([O-])c3cc(Cl)ccc3[n+]2[O-])cc1 | 104 | 2.6 | 17.4 |
| N#Cc1c(-c2ccc(F)cc2)[n+]([O-])c2cc(Cl)c(Cl)cc2[n+]1[O-] | 85.3 | 2.98 | 11.3 |
| COc1ccc2c(c1)[n+]([O-])c(C#N)c(-c1ccc(C)cc1)[n+]2[O-] | 112 | 1.82 | 18.9 |
| COc1ccc(-c2c(C#N)[n+]([O-])c3ccccc3[n+]2[O-])cc1 | 110 | 1.58 | 19.3 |
| N#Cc1c(-c2ccc(OC(F)(F)F)cc2)[n+]([O-])c2ccccc2[n+]1[O-] | 100 | 1.94 | 14.5 |
| COc1ccc(-c2c(C#N)[n+]([O-])c3cc(Cl)c(Cl)cc3[n+]2[O-])cc1 | 42.7 | 2.33 | 29 |
| N#Cc1c(-c2ccc(F)cc2)[n+]([O-])c2ccccc2[n+]1[O-] | 82.8 | 2.23 | 15.2 |
| N#Cc1c(-c2ccccc2)[n+]([O-])c2ccc(F)cc2[n+]1[O-] | 89.4 | 2.23 | 15.4 |
| N#Cc1c(-c2ccc(F)cc2)[n+]([O-])c2ccc(F)cc2[n+]1[O-] | 63.8 | 2.62 | 14.4 |
| N#Cc1c(-c2ccc(Cl)cc2)[n+]([O-])c2ccc(F)cc2[n+]1[O-] | 85.4 | 2.74 | 13.4 |

| SMILES | inhibition of growth at 25 µM (Trypanosoma cruzi [1]) [%] | logP [2] | IC50 (Trypanosoma cruzi [3]) [µM] |
| --- | --- | --- | --- |
| Cc1ccc(-c2c(C#N)[n+]([O-])c3cc(C(F)(F)F)ccc3[n+]2[O-])cc1 | 114 | 2.95 | 12.3 |
| COc1ccc(-c2c(C#N)[n+]([O-])c3cc(F)ccc3[n+]2[O-])cc1 | 92.2 | 1.97 | 14.3 |
| N#Cc1c(-c2ccc(OC(F)(F)F)cc2)[n+]([O-])c2ccc(Cl)cc2[n+]1[O-] | 89.1 | 2.45 | 8.3 |
| Cc1ccc2c(c1)[n+]([O-])c(C#N)c(-c1ccc(OC(F)(F)F)cc1)[n+]2[O-] | 75.1 | 2.18 | 10.7 |
| COc1ccc2c(c1)[n+]([O-])c(C#N)c(-c1ccc(OC(F)(F)F)cc1)[n+]2[O-] | 100 | 1.69 | 8.2 |
| N#Cc1c(-c2ccccc2)[n+]([O-])c2ccc(C(F)(F)F)cc2[n+]1[O-] | 100 | 2.72 | 15.1 |
| N#Cc1c(-c2ccc(F)cc2)[n+]([O-])c2ccc(C(F)(F)F)cc2[n+]1[O-] | 100 | 3.1 | 14.9 |
| N#Cc1c(-c2ccc(Cl)cc2)[n+]([O-])c2ccc(Cl)cc2[n+]1[O-] | 97.5 | 2.87 | 15.3 |
| Cc1cc2c(cc1C)[n+]([O-])c(-c1ccc(Cl)cc1)c(C#N)[n+]2[O-] | 98.7 | 2.83 | 16.4 |
| COc1ccc(-c2c(C#N)[n+]([O-])c3cc(C(F)(F)F)ccc3[n+]2[O-])cc1 | 114 | 2.45 | 10.7 |
| N#Cc1c(-c2ccccc2)[n+]([O-])c2ccc(Cl)cc2[n+]1[O-] | 97.8 | 2.35 | 18.1 |
| N#Cc1c(-c2ccc(Cl)cc2)[n+]([O-])c2ccccc2[n+]1[O-] | 97.1 | 2.35 | 18.1 |
| COc1ccc2c(c1)[n+]([O-])c(C#N)c(-c1ccc(Cl)cc1)[n+]2[O-] | 111 | 2.09 | 14.3 |
| COc1ccc2c(c1)[n+]([O-])c(C#N)c(-c1ccc(F)cc1)[n+]2[O-] | 84.2 | 1.97 | 14.6 |
| Cc1ccc(-c2c(C#N)[n+]([O-])c3cc(C)ccc3[n+]2[O-])cc1 | 41.6 | 2.33 | 50 |
| COc1ccc(-c2c(C#N)[n+]([O-])c3cc(Cl)ccc3[n+]2[O-])cc1 | 110 | 2.09 | 14.3 |
| N#Cc1c(-c2ccc(OC(F)(F)F)cc2)[n+]([O-])c2ccc(F)cc2[n+]1[O-] | 80.2 | 2.33 | 13.1 |
| Cc1ccc(-c2c(C#N)[n+]([O-])c3cc(F)ccc3[n+]2[O-])cc1 | 87.3 | 2.48 | 17.4 |
| N#Cc1c(-c2ccc(Cl)cc2)[n+]([O-])c2ccc(C(F)(F)F)cc2[n+]1[O-] | 100 | 3.22 | 9.2 |
| CC1CS(=O)(=O)CCN1/N=C/c1ccc([N+](=O)[O-])o1 (stereo not given) [NIFURTIMOX] | 100 | -0.746 |  |

Source: ChEMBL document CHEMBL1208769, “Anti-T. cruzi activities and QSAR studies of 3-arylquinoxaline-2-carbonitrile di-N-oxides” (Bioorg Med Chem Lett, 2010)
